Laboratory results as given in article PMC5741288 (Pain Reports, 2016).

Assay: Treatment-emergent adverse events, tolerability
Assay type: in vivo, healthy men
Procedure, shortened: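 Healthy men received single oral tablet doses (part 1: 1–225 mg; part 2: 10, 50 mg) or placebo under double-blind randomisation. Treatment-emergent adverse events were recorded along with clinical laboratory tests, ECG, oral temperature, vital signs and physical examinations, through follow-up.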

## CC(C)(O)c1ccccc1-c1ccc2[nH]c(/C=C/c3ccc(C(F)(F)F)cc3)nc2c1 [JNJ-39439335, trans-2-(2-{2-[2-(4-Trifluoromethyl-phenyl)-vinyl]-1H-benzimidazol-5-yl}-phenyl)-propan-2-ol]
In vivo
  Doses at which thermohypoesthesia occurred: ≥ 10 mg
Of 79 participants receiving JNJ-39439335
  Participants with minor or first-degree burns on the hand or the mouth: 7 participants
Part 1, 1 mg (N = 6)
  TEAE Agusia: 0 n (%)
  TEAE Back pain: 0 n (%)
  TEAE Burning sensation: 0 n (%)
  TEAE Chills: 0 n (%)
  TEAE Dizziness: 0 n (%)
  TEAE Dizziness postural: 1 (17) n (%)
  TEAE Dysgeusia: 0 n (%)
  TEAE Fatigue: 1 (17) n (%)
  TEAE Feeling cold: 0 n (%)
  TEAE Feeling hot: 0 n (%)
  TEAE Headache: 0 n (%)
  TEAE Hematoma: 0 n (%)
  TEAE Hyperhidrosis: 0 n (%)
  TEAE Hypoesthesia: 0 n (%)
  TEAE Hypogeusia: 0 n (%)
  TEAE Nausea: 0 n (%)
  TEAE Paresthesia: 0 n (%)
  TEAE Pruritus: 0 n (%)
  TEAE Pyrexia: 0 n (%)
  TEAE Rhinitis: 0 n (%)
  TEAE Thermal burn: 0 n (%)
  TEAE Thermohypoesthesia: 0 n (%)
  Total no. participants with AEs: 2 (33) n (%)
Part 1, 2 mg (N = 6)
  TEAE Agusia: 0 n (%)
  TEAE Back pain: 0 n (%)
  TEAE Burning sensation: 0 n (%)
  TEAE Chills: 0 n (%)
  TEAE Dizziness: 0 n (%)
  TEAE Dizziness postural: 0 n (%)
  TEAE Dysgeusia: 0 n (%)
  TEAE Fatigue: 0 n (%)
  TEAE Feeling cold: 0 n (%)
  TEAE Feeling hot: 0 n (%)
  TEAE Headache: 1 (17) n (%)
  TEAE Hematoma: 1 (17) n (%)
  TEAE Hyperhidrosis: 0 n (%)
  TEAE Hypoesthesia: 1 (17) n (%)
  TEAE Hypogeusia: 0 n (%)
  TEAE Nausea: 0 n (%)
  TEAE Paresthesia: 0 n (%)
  TEAE Pruritus: 0 n (%)
  TEAE Pyrexia: 0 n (%)
  TEAE Rhinitis: 0 n (%)
  TEAE Thermal burn: 0 n (%)
  TEAE Thermohypoesthesia: 0 n (%)
  Total no. participants with AEs: 3 (50) n (%)
Part 1, 5 mg (N = 6)
  TEAE Agusia: 0 n (%)
  TEAE Back pain: 0 n (%)
  TEAE Burning sensation: 0 n (%)
  TEAE Chills: 0 n (%)
  TEAE Dizziness: 0 n (%)
  TEAE Dizziness postural: 0 n (%)
  TEAE Dysgeusia: 0 n (%)
  TEAE Fatigue: 0 n (%)
  TEAE Feeling cold: 1 (17) n (%)
  TEAE Feeling hot: 1 (17) n (%)
  TEAE Headache: 0 n (%)
  TEAE Hematoma: 0 n (%)
  TEAE Hyperhidrosis: 0 n (%)
  TEAE Hypoesthesia: 0 n (%)
  TEAE Hypogeusia: 0 n (%)
  TEAE Nausea: 0 n (%)
  TEAE Paresthesia: 0 n (%)
  TEAE Pruritus: 0 n (%)
  TEAE Pyrexia: 4 (67) n (%)
  TEAE Rhinitis: 0 n (%)
  TEAE Thermal burn: 0 n (%)
  TEAE Thermohypoesthesia: 0 n (%)
  Total no. participants with AEs: 4 (67) n (%)
Part 1, 10 mg (N = 6)
  TEAE Agusia: 0 n (%)
  TEAE Back pain: 0 n (%)
  TEAE Burning sensation: 0 n (%)
  TEAE Chills: 0 n (%)
  TEAE Dizziness: 1 (17) n (%)
  TEAE Dizziness postural: 2 (33) n (%)
  TEAE Dysgeusia: 0 n (%)
  TEAE Fatigue: 0 n (%)
  TEAE Feeling cold: 0 n (%)
  TEAE Feeling hot: 0 n (%)
  TEAE Headache: 1 (17) n (%)
  TEAE Hematoma: 0 n (%)
  TEAE Hyperhidrosis: 1 (17) n (%)
  TEAE Hypoesthesia: 0 n (%)
  TEAE Hypogeusia: 0 n (%)
  TEAE Nausea: 1 (17) n (%)
  TEAE Orthostatic hypotension: 2 (33) n (%)
  TEAE Paresthesia: 1 (17) n (%)
  TEAE Pruritus: 1 (17) n (%)
  TEAE Pyrexia: 5 (83) n (%)
  TEAE Rhinitis: 2 (33) n (%)
  TEAE Thermal burn: 0 n (%)
  TEAE Thermohypoesthesia: 3 (50) n (%)
  Total no. participants with AEs: 6 (100) n (%)
Part 1, 15 mg (N = 6)
  TEAE Agusia: 0 n (%)
  TEAE Back pain: 0 n (%)
  TEAE Burning sensation: 0 n (%)
  TEAE Chills: 0 n (%)
  TEAE Dizziness: 1 (17) n (%)
  TEAE Dizziness postural: 1 (17) n (%)
  TEAE Dysgeusia: 1 (17) n (%)
  TEAE Fatigue: 0 n (%)
  TEAE Feeling cold: 4 (67) n (%)
  TEAE Feeling hot: 5 (83) n (%)
  TEAE Headache: 0 n (%)
  TEAE Hematoma: 0 n (%)
  TEAE Hyperhidrosis: 3 (50) n (%)
  TEAE Hypoesthesia: 0 n (%)
  TEAE Hypogeusia: 2 (33) n (%)
  TEAE Nausea: 0 n (%)
  TEAE Paresthesia: 2 (33) n (%)
  TEAE Pruritus: 1 (17) n (%)
  TEAE Pyrexia: 4 (67) n (%)
  TEAE Rhinitis: 0 n (%)
  TEAE Thermal burn: 0 n (%)
  TEAE Thermohypoesthesia: 5 (83) n (%)
  Total no. participants with AEs: 6 (100) n (%)
Part 1, 15 mg R (N = 6)
  TEAE Agusia: 0 n (%)
  TEAE Back pain: 0 n (%)
  TEAE Burning sensation: 0 n (%)
  TEAE Chills: 0 n (%)
  TEAE Dizziness: 0 n (%)
  TEAE Dizziness postural: 0 n (%)
  TEAE Dysgeusia: 0 n (%)
  TEAE Fatigue: 0 n (%)
  TEAE Feeling cold: 3 (50) n (%)
  TEAE Feeling hot: 3 (50) n (%)
  TEAE Headache: 0 n (%)
  TEAE Hematoma: 0 n (%)
  TEAE Hyperhidrosis: 0 n (%)
  TEAE Hypoesthesia: 1 (17) n (%)
  TEAE Hypogeusia: 0 n (%)
  TEAE Nausea: 0 n (%)
  TEAE Paresthesia: 2 (33) n (%)
  TEAE Pruritus: 0 n (%)
  TEAE Pyrexia: 2 (33) n (%)
  TEAE Rhinitis: 0 n (%)
  TEAE Thermal burn: 0 n (%)
  TEAE Thermohypoesthesia: 2 (33) n (%)
  Total no. participants with AEs: 6 (100) n (%)
Part 1, 30 mg (N = 5)
  TEAE Agusia: 0 n (%)
  TEAE Back pain: 2 (40) n (%)
